Assay results reported in ChEMBL document CHEMBL3112439, “Inhibition of long chain fatty acyl-CoA synthetase (ACSL) and ischemia reperfusion injury” (Bioorg Med Chem Lett, 2014).
Active and inactive are the calls of the source. No cut-off for these calls is given here.

Tests used:
[1] = Inhibition of ACSL in mouse solubilized bEND.3 cells using [14C]-palmitic acid as substrate after 2 mins by liquid scintillation spectrometric analysis; details: BEND3, 2 min
How it was run: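 ACSL activity in solubilized bEND3 brain endothelial cells; reaction velocity measured across a range of inhibitor concentrations. EC50 obtained by fitting velocity vs. inhibitor concentration to a constrained three-parameter log(inhibitor) vs. response function.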

Mus musculus [2] = species: Mus musculus; assay: Inhibition of ACSL in mouse solubilized bEND.3 cells using [14C]-palmitic acid as substrate assessed as effect on total recovery of radioactive substrate at 15 uM after 2 hrs by liquid scintillation spectrometric analysis
How it was run: (§1)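 In situ assay in intact bEND3 brain endothelial cells given [14C]-palmitic acid; test agents at 15 μM (triacsin C reference at 1.5 μM). Radioactivity measured in the extractable lipid fraction, the aqueous layer and the media, with total recovery summed (lipid + aqueous + media); lipid mass extracted also determined. Treated groups compared with control by one-way ANOVA and Dunnett's t test; n = 3 to 9 independent experiments.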

Mus musculus [3] = species: Mus musculus; assay: Inhibition of ACSL in mouse solubilized bEND.3 cells using [14C]-palmitic acid as substrate assessed as increase in unincorporated radioactivity in media at 15 uM after 2 hrs by liquid scintillation spectrometric analysis; how it was run: as §1
Mus musculus [4] = species: Mus musculus; assay: Inhibition of ACSL in mouse solubilized bEND.3 cells using [14C]-palmitic acid as substrate assessed as decrease in radioactivity in aqueous layer at 15 uM after 2 hrs by liquid scintillation spectrometric analysis
Mus musculus [5] = species: Mus musculus; assay: Effect on mean extractable lipid mass in mouse bEND.3 cells at 15 uM relative to control; format: functional, cell-based; how it was run: as §1
Mus musculus [6] = species: Mus musculus; assay: Inhibition of ACSL in mouse […] bEND.3 cells assessed as inhibition of [14C]-palmitate incorporation into extractable lipids at 15 uM after 2 hrs by liquid scintillation spectrometric analysis; how it was run: as §1
Mus musculus [7] = species: Mus musculus; assay: Effect on mean extractable lipid mass in mouse bEND.3 cells at 1.5 uM relative to control; format: functional, cell-based
How it was run: (§2)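 Intact bEND3 brain endothelial cells were labelled with [14C]-palmitic acid with inhibitor at a single concentration, against untreated control cultures. Radioactivity was measured in the extractable lipid fraction, the aqueous fraction and the medium, and total recovery was summed (lipid + aqueous + media). Lipid mass was expressed as % of control. Groups were compared with control by one-way ANOVA and Dunnett's test; n = 3 to 9 independent experiments.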

Mus musculus [8] = species: Mus musculus; assay: Inhibition of ACSL in mouse solubilized bEND.3 cells using [14C]-palmitic acid as substrate assessed as effect on total recovery of radioactive substrate at 1.5 uM after 2 hrs by liquid scintillation spectrometric analysis; how it was run: as §2
Leukocyte [9] = assay: Inhibition of Sprague-Dawley rat leukocytes recruitment assessed as inhibition of cell rolling in unbranched post-capillary venules of mesentery at 5 uM measured at 120 mins; format: functional, tissue-based
How it was run: (§3)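 Recruitment was induced by L-NAME. Rolling, adhesion and extravasation were counted in post-capillary venules of the mesentery at 120 min. Compound was present at 5 or 50 μM, and vehicle-alone controls were run. Results are mean ± SEM of 3 to 7 independent experiments.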

Leukocyte [10] = assay: Inhibition of Sprague-Dawley rat leukocytes recruitment assessed as inhibition of cell adhesion in unbranched post-capillary venules of mesentery at 5 uM measured at 120 mins; format: functional, tissue-based; how it was run: as §3
Mus musculus [11] = species: Mus musculus; assay: Inhibition of ACSL in mouse solubilized bEND.3 cells using [14C]-palmitic acid as substrate assessed as decrease in radioactivity in aqueous layer at 1.5 uM after 2 hrs by liquid scintillation spectrometric analysis
Mus musculus [12] = species: Mus musculus; assay: Inhibition of ACSL in mouse solubilized bEND.3 cells using [14C]-palmitic acid as substrate assessed as increase in unincorporated radioactivity in media at 1.5 uM after 2 hrs by liquid scintillation spectrometric analysis; how it was run: as §2
Mus musculus [13] = species: Mus musculus; assay: Inhibition of ACSL in mouse […] bEND.3 cells assessed as inhibition of [14C]-palmitate incorporation into extractable lipids at 1.5 uM after 2 hrs by liquid scintillation spectrometric analysis; how it was run: as §2
Leukocyte [14] = assay: Inhibition of Sprague-Dawley rat leukocytes recruitment assessed as inhibition of cell extravasation in unbranched post-capillary venules of mesentery at 5 uM measured at 120 mins; format: functional, tissue-based; how it was run: as §3
Leukocyte [15] = assay: Inhibition of Sprague-Dawley rat leukocytes recruitment assessed as inhibition of cell adhesion in unbranched post-capillary venules of mesentery at 50 uM measured at 120 mins; format: functional, tissue-based
How it was run: (§4)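 Leukocyte recruitment induced by L-NAME, used as an ischemia model, in post-capillary venules of the mesentery. Rolling, adhesion and extravasation scored at 120 minutes with or without compound at 5 or 50 μM; vehicle-alone group included. Mean ± SEM of 3 to 7 independent experiments.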

Leukocyte [16] = assay: Inhibition of Sprague-Dawley rat leukocytes recruitment assessed as inhibition of cell extravasation in unbranched post-capillary venules of mesentery at 50 uM measured at 120 mins; format: functional, tissue-based; how it was run: as §4
Leukocyte [17] = assay: Inhibition of Sprague-Dawley rat leukocytes recruitment assessed as inhibition of cell rolling in unbranched post-capillary venules of mesentery at 50 uM measured at 120 mins; format: functional, tissue-based; how it was run: as §4

SMILES	EC50 [1]	inhibition (Mus musculus [2])	inhibition (Mus musculus [3])	inhibition (Mus musculus [4])	inhibition (Mus musculus [6])	Activity (Mus musculus [5])	further results
CCC/C=C/C/C=C/C=C/CNN1CCCS1(=O)=O	164 µM						
CCC/C=C/C/C=C/C=C/C=N/NN=O [TRIACSIN C]	0.358 µM						Activity (Mus musculus [7]): inactive; inhibition (Mus musculus [8]): Active; inhibition (Leukocyte [9]): Active; inhibition (Leukocyte [10]): Active; inhibition (Mus musculus [11]): Active; inhibition (Mus musculus [12]): Active; inhibition (Mus musculus [13]): Active; inhibition (Leukocyte [14]): Active
CCC/C=C/C/C=C/C=C/CN(O)/N=N/c1ccc(C(=O)O)cc1	74.8 µM						
CCC/C=C/C/C=C/C=C/Cn1oc(=O)[nH]c1=O	53.5 µM						
CCC/C=C/C/C=C/CN(O)/N=N/c1ccc(C(=O)O)cc1	26.9 µM	Active	Active	Active	Active	inactive	
C=CCCCCCCCCCN(O)/N=N/c1ccc(C(=O)O)cc1	73.1 µM						
C=CCCCCCCCCCNO	70.4 µM	Active	Active	Active	Active	inactive	inhibition (Leukocyte [15]): Active; inhibition (Leukocyte [16]): Active; inhibition (Leukocyte [17]): Active
CCC/C=C/C/C=C/C=N/N1CCCS1(=O)=O	171 µM		inactive	inactive		Active	

The remaining compounds from weak to strong by EC50 [1], led by results:

EC50 [1]	inhibition (Mus musculus [2])	inhibition (Mus musculus [3])	inhibition (Mus musculus [4])	inhibition (Mus musculus [6])	SMILES	Activity (Mus musculus [5])	further results
14.8 µM					CCC/C=C/C/C=C/C=C/CNO		
9.04 µM					C=CCCCCCCCCCn1oc(=O)[nH]c1=O		
6.88 µM	Active	Active	Active	Active	C=CCCCCCCCCCNc1ccc(C(=O)O)c(O)c1	inactive	
5.86 µM	Active	Active	Active	Active	CCC/C=C/C/C=C/C=C/CNc1ccc(C(=O)O)cc1	inactive	inhibition (Leukocyte [15]): Active; inhibition (Leukocyte [9]): Active; inhibition (Leukocyte [16]): Active; inhibition (Leukocyte [10]): Active; inhibition (Leukocyte [17]): Active; inhibition (Leukocyte [14]): Active
4.95 µM	Active	Active	Active	Active	C=CCCCCCCCCCNc1ccc(C(=O)O)cc1	inactive	
